Laboratory results: ChEMBL document CHEMBL3751804, “Carbazole-containing sulfonamides and sulfamides: Discovery of cryptochrome modulators as antidiabetic agents” (Bioorg Med Chem Lett, 2016)

target: Voltage-gated inwardly rectifying potassium channel KCNH2 (Homo sapiens, UniProt Q12809); test: Inhibition of human ERG; conditions: not given
Sequence (Q12809 whole entry): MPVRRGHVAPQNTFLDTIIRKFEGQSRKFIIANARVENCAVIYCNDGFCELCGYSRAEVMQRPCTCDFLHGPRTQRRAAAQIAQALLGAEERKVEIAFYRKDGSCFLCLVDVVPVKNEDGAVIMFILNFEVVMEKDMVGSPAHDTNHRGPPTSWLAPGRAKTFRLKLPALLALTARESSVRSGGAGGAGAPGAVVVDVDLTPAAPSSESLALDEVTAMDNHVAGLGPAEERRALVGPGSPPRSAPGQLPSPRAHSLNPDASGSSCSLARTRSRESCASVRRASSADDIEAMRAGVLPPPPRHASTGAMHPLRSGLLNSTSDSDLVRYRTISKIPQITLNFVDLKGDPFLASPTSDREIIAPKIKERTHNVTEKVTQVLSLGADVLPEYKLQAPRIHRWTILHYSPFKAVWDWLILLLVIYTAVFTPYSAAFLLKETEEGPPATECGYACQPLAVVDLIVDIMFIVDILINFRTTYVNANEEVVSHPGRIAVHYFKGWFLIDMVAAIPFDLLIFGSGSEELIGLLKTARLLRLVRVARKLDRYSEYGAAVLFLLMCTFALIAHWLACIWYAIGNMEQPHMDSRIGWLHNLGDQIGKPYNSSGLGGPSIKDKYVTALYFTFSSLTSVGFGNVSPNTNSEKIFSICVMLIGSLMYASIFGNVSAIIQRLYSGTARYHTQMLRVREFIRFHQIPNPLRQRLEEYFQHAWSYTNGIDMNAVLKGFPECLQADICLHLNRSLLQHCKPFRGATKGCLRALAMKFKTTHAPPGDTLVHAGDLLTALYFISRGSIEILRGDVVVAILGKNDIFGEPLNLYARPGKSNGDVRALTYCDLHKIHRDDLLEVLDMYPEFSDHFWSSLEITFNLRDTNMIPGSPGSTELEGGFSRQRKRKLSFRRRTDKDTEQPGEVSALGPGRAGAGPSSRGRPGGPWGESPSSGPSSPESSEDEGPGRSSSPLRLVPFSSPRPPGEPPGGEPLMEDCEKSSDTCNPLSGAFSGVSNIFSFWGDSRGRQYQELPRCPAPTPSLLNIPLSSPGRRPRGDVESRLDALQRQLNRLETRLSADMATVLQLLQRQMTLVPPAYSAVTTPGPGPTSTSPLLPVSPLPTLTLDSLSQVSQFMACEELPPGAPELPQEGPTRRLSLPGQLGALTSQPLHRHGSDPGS

Structure (SMILES)	inhibition (INH)
O=S1(=O)CCCN1CC(O)Cn1c2ccccc2c2ccccc21 (stereo unspecified)	Not Active

target: T1, Period circadian protein homolog 2 (Homo sapiens) (UniProt O15055); test: Reduction of amplitude effect of PER2 in human U2OS cells harboring Per2-dLuc luciferase reporter gene assessed as effects on circadian rhythms; assay type: cell-based; conditions: not given
T1 sequence (whole entry): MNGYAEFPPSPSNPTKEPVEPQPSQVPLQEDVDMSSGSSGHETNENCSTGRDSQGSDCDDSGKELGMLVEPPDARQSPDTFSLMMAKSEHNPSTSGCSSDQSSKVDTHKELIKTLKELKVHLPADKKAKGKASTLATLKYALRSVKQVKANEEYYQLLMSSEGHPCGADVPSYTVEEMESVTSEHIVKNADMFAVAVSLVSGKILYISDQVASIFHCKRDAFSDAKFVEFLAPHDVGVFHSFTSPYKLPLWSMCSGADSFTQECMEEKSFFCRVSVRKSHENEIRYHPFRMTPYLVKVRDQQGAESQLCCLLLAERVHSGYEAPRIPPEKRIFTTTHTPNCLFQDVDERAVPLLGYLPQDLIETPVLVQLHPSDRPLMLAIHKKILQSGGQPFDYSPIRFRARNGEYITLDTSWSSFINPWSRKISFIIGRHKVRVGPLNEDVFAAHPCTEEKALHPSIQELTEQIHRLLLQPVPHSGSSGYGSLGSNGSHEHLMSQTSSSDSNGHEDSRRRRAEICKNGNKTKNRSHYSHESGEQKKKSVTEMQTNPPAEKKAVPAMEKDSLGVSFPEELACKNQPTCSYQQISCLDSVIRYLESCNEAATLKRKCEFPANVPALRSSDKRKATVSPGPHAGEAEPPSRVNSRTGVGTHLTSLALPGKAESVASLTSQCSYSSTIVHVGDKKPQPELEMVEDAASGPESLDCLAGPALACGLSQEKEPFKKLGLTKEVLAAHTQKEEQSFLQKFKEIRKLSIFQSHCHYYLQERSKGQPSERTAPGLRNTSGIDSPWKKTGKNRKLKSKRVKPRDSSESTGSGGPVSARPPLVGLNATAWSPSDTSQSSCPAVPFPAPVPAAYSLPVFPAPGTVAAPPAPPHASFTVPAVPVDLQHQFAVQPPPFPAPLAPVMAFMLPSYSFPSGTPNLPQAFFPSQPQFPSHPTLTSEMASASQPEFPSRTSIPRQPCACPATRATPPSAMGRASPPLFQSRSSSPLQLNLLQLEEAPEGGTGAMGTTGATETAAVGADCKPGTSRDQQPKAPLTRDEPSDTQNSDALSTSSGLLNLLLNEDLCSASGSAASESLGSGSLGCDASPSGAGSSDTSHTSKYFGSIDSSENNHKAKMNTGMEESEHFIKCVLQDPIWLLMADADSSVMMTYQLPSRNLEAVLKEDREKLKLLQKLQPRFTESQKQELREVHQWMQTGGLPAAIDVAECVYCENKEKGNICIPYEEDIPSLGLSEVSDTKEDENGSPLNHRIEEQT
Method in brief: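 Human osteosarcoma U2OS cells carrying a Per2-dLuc luciferase reporter, treated continuously; circadian luminescence rhythm amplitude followed. 8-point threefold dilution series; EC50 taken as concentration giving 50% of the compound's own maximal response (titrations without plateau give no EC50).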

Structure (SMILES)	Activity
CC(C)CN(CC(O)Cn1c2ccccc2c2ccccc21)S(C)(=O)=O (stereo unspecified)	Dose-dependent effect
CCCCS(=O)(=O)N(Cc1ccco1)CC(O)Cn1c2ccccc2c2ccccc21 (stereo unspecified)	Dose-dependent effect
CS(=O)(=O)N(CC(O)Cn1c2ccccc2c2ccccc21)C1CCCC1 (stereo unspecified)	Dose-dependent effect
CS(=O)(=O)N(CC(O)Cn1c2ccccc2c2ccccc21)C1CC(F)(F)C1 (stereo unspecified)	Dose-dependent effect
CN(CC(O)Cn1c2ccccc2c2ccccc21)S(C)(=O)=O (stereo unspecified)	Dose-dependent effect
CS(=O)(=O)N(CC(O)Cn1c2ccccc2c2ccccc21)C1CCCCC1 (stereo unspecified)	Dose-dependent effect
CS(=O)(=O)N(CC(O)Cn1c2ccccc2c2ccccc21)c1ccc(F)cc1 (stereo unspecified)	Dose-dependent effect
CN1CCN(CC(O)Cn2c3ccccc3c3ccccc32)S1(=O)=O (stereo unspecified)	Dose-dependent effect
CS(=O)(=O)NCC(O)Cn1c2ccccc2c2ccccc21 (stereo unspecified)	Dose-dependent effect
O=S1(=O)COCCN1CC(O)Cn1c2ccccc2c2ccccc21 (stereo unspecified)	Dose-dependent effect
CC(C)N(CC(O)Cn1c2ccccc2c2ccccc21)S(C)(=O)=O (stereo unspecified)	Dose-dependent effect
CS(=O)(=O)N(CC(O)Cn1c2ccccc2c2ccccc21)C1COC1 (stereo unspecified)	Dose-dependent effect
CS(=O)(=O)N(CC(O)Cn1c2ccccc2c2ccccc21)c1cccc(F)c1 (stereo unspecified)	Dose-dependent effect
CS(=O)(=O)N(CC(O)Cn1c2ccccc2c2ccccc21)C1CCOCC1 (stereo unspecified)	Dose-dependent effect
CCCS(=O)(=O)N(Cc1ccco1)CC(O)Cn1c2ccccc2c2ccccc21 (stereo unspecified)	Dose-dependent effect
O=S(=O)(C1CCCCC1)N(Cc1ccco1)CC(O)Cn1c2ccccc2c2ccccc21 (stereo unspecified)	Dose-dependent effect
O=S1(=O)CCCCN1CC(O)Cn1c2ccccc2c2ccccc21 (stereo unspecified)	Dose-dependent effect
O=S(=O)(c1ccccc1)N(Cc1ccco1)CC(O)Cn1c2ccccc2c2ccccc21 (stereo unspecified)	Dose-dependent effect
CS(=O)(=O)N(Cc1ccccc1)CC(O)Cn1c2ccccc2c2ccccc21 (stereo unspecified)	Dose-dependent effect
O=S(=O)(C1CCOC1)N(Cc1ccco1)CC(O)Cn1c2ccccc2c2ccccc21 (stereo unspecified)	Dose-dependent effect

Structure (SMILES)	Activity
CC(C)CS(=O)(=O)N(Cc1ccco1)CC(O)Cn1c2ccccc2c2ccccc21 (stereo unspecified)	Dose-dependent effect
CCCN(CC(O)Cn1c2ccccc2c2ccccc21)S(C)(=O)=O (stereo unspecified)	Dose-dependent effect
CCS(=O)(=O)N(Cc1ccco1)CC(O)Cn1c2ccccc2c2ccccc21 (stereo unspecified)	Dose-dependent effect
CS(=O)(=O)N(CC(O)Cn1c2ccccc2c2ccccc21)C1CCC(F)(F)CC1 (stereo unspecified)	Dose-dependent effect
CN1CCCN(CC(O)Cn2c3ccccc3c3ccccc32)S1(=O)=O (stereo unspecified)	Dose-dependent effect
O=S(=O)(Cc1ccccc1)N(Cc1ccco1)CC(O)Cn1c2ccccc2c2ccccc21 (stereo unspecified)	Dose-dependent effect
CS(=O)(=O)N(CC(O)Cn1c2ccccc2c2ccccc21)C1CC1 (stereo unspecified)	Dose-dependent effect
CC(C)S(=O)(=O)N(Cc1ccco1)CC(O)Cn1c2ccccc2c2ccccc21 (stereo unspecified)	Dose-dependent effect
CS(=O)(=O)N(CC(O)Cn1c2ccccc2c2ccccc21)c1ccccc1F (stereo unspecified)	Dose-dependent effect
CCN(CC(O)Cn1c2ccccc2c2ccccc21)S(C)(=O)=O (stereo unspecified)	Dose-dependent effect
O=S1(=O)CCN1CC(O)Cn1c2ccccc2c2ccccc21 (stereo unspecified)	Dose-dependent effect
O=S1(=O)CCCN1CC(O)Cn1c2ccccc2c2ccccc21 (stereo unspecified)	Dose-dependent effect
COCCN(CC(O)Cn1c2ccccc2c2ccccc21)S(C)(=O)=O (stereo unspecified)	Dose-dependent effect
O=S1(=O)NCCN1CC(O)Cn1c2ccccc2c2ccccc21 (stereo unspecified)	Dose-dependent effect
CS(=O)(=O)N(CC(O)Cn1c2ccccc2c2ccccc21)C1CCC1 (stereo unspecified)	Dose-dependent effect
CS(=O)(=O)N(CC(O)Cn1c2ccccc2c2ccccc21)c1ccccc1 (stereo unspecified)	Dose-dependent effect
O=S1(=O)NCCCN1CC(O)Cn1c2ccccc2c2ccccc21 (stereo unspecified)	Dose-dependent effect
O=S(=O)(C1CC1)N(Cc1ccco1)CC(O)Cn1c2ccccc2c2ccccc21 (stereo unspecified)	Dose-dependent effect
COCCS(=O)(=O)N(Cc1ccco1)CC(O)Cn1c2ccccc2c2ccccc21 (stereo unspecified)	Dose-dependent effect

test system: not listed separately; test: Mean plasma residence time in po dosed ICR mouse; assay type: ADME, organism-based; conditions: not given; call rule not given here
Method in brief: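 Male ICR mice dosed orally; plasma concentrations followed to derive mean plasma residence time (h).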

Structure (SMILES)	MRT [h]
CN(CC(O)Cn1c2ccccc2c2ccccc21)S(C)(=O)=O (stereo unspecified)	3.01
CS(=O)(=O)NCC(O)Cn1c2ccccc2c2ccccc21 (stereo unspecified)	1.92
O=S1(=O)CCCN1CC(O)Cn1c2ccccc2c2ccccc21 (stereo unspecified)	7.63
O=S1(=O)NCCCN1CC(O)Cn1c2ccccc2c2ccccc21 (stereo unspecified)	5.12

test system: Salmonella typhimurium; test: Genotoxicity in Salmonella typhimurium by Ames assay; assay type: toxicity, organism-based; conditions: salmonella enterica subsp. enterica serovar typhimurium

Structure (SMILES)	Activity
O=S1(=O)CCCN1CC(O)Cn1c2ccccc2c2ccccc21 (stereo unspecified)	Non-toxic

test system: Mus musculus; test: Antidiabetic activity in diet-induced obese C57BL/6J mouse model assessed as reduction of glucose AUC at 100 mg/kg, qd for 7 days; assay type: functional; set-up: scale not given: the % may be the effect or the level left; conditions: not given
Method in brief: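 Diet-induced obese C57BL/6J mice (25 weeks old, high-fat diet for 19 weeks) dosed 100 mg/kg once daily for 7 days, then given an oral glucose tolerance test; glucose clearance expressed as percent reduction in glucose AUC.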

Structure (SMILES)	Activity [%]
O=S1(=O)CCCN1CC(O)Cn1c2ccccc2c2ccccc21 (stereo unspecified)	41
